Reference: ChEMBL document CHEMBL3272018, “Synthesis of aziridinylallylaminophosphine oxides and sulfides as potential adjuvant cancer chemotherapeutic agents” (J Med Chem, 1976)
The source made the active and inactive calls. The rule behind the calls is not given here.

Legend:
[1] = system: Musca domestica; assay: Toxicity in male house fly assessed as sterility; type: organism-based; settings: in vivo
[2] = system: Musca domestica; assay: Toxicity in mixed sex house flies assessed as sterility at 1% administered in sugar relative to control; type: organism-based; settings: in vivo, po
[3] = system: Rattus norvegicus; assay: Toxicity in rat allografted with rat Walker 256 cells intramuscularly assessed as change in body weight at 0.23 mg/kg, qd administered for 5 days; type: organism-based; design: dose 0.23 mg/kg, route intramuscular; settings: in vivo, im, 120 h
Outline: (§1)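 Walker 256 carcinoma solid-tumour system in rats (parent line, or the line resistant to cytoxan). Dosing was one injection per day for 5 days. Toxicity was taken as the average net body-weight change of the treated group minus the average net weight change of the untreated tumour-bearing controls, in grams.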

[4] = system: W256; assay: Antitumor activity against rat Walker 256 cells intramuscularly allografted in rat assessed as survival rate at 1.56 mg/kg, qd administered for 5 days; type: functional, organism-based; design: dose 1.56 mg/kg
Outline: (§2)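 Rats bearing Walker 256 carcinoma as a solid tumor; lines 1-8 use a cytoxan-resistant Walker 256 subline. Dosed once daily for 5 days. Treated (T) and untreated control (C) groups are compared, and the response is given as T/C percentage, reflecting increase in survival time. Host weight change is the average weight change of the test group minus that of the controls, in grams.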

[5] = system: W256; assay: Antitumor activity against rat Walker 256 cells intramuscularly allografted in rat assessed as tumor growth inhibition at 3.12 mg/kg, qd administered for 5 days relative to control; type: functional; settings: W256, im, 120 h, route intramuscular, read-out: TGI
Outline: (§3)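 Walker 256 carcinoma grown as a solid tumour in rats, with one injection daily for 5 days. Response is given as T/C %, the treated-group measure over the untreated-control tumour measure; a smaller value means more activity. Host toxicity is the mean net weight change of treated minus control animals, in grams.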

[6] = system: Rattus norvegicus; assay: Toxicity in rat allografted with rat Walker 256 cells intramuscularly assessed as change in body weight at 0.78 mg/kg, qd administered for 5 days; type: organism-based; design: dose 0.78 mg/kg, route intramuscular; settings: in vivo, im, 120 h; outline: as §1
[7] = system: Rattus norvegicus; assay: Toxicity in rat allografted with rat Walker 256 cells intramuscularly assessed as change in body weight at 3.12 mg/kg, qd administered for 5 days; type: organism-based; design: dose 3.12 mg/kg, route intramuscular; settings: in vivo, im, 120 h; outline: as §1
[8] = system: Rattus norvegicus; assay: Toxicity in rat allografted with rat Walker 256 cells intramuscularly assessed as mortality at 12 mg/kg administered as single dose; type: organism-based; design: dose 12 mg/kg, route intramuscular; settings: in vivo, im
Outline: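 Walker 256 solid-tumour system in rats. A single dose level of 12.0 mg/kg was given as one injection. Toxic deaths were recorded, and tumour presence was checked when the animals were sacrificed.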

[9] = system: W256; assay: Antitumor activity against rat Walker 256 cells intramuscularly allografted in rat assessed as survival rate at 0.23 mg/kg, qd administered for 5 days; type: functional, organism-based; design: dose 0.23 mg/kg; outline: as §2
[10] = system: W256; assay: Antitumor activity against rat Walker 256 cells intramuscularly allografted in rat assessed as tumor growth inhibition at 1.56 mg/kg, qd administered for 5 days relative to control; type: functional; settings: W256, im, 120 h, route intramuscular, read-out: TGI
Outline: (§4)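 Dosed once daily for 5 days. Response is tumor progression in treated (T) versus untreated control (C) animals, expressed as T/C percentage. Host weight change is reported as the average net weight change of the test group minus that of the controls, in grams.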

[11] = Therapeutic index, ratio of LD50 for rat allografted with rat Walker 256 cells to ED10 for antitumor activity against rat Walker 256 cells intramuscularly allografted in rat; type: cell-based; settings: read-out: TI
Outline: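 Therapeutic index is LD50/ED10 in the Walker 256 solid tumour system. ED10 is the dose giving a 10% tumour weight reduction, with values extrapolated from dose-response data.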

[12] = system: W256; assay: Antitumor activity against rat Walker 256 cells intramuscularly allografted in rat assessed as survival rate at 0.78 mg/kg, qd administered for 5 days; type: functional, organism-based; design: dose 0.78 mg/kg; outline: as §2
[13] = system: W256; assay: Antitumor activity against rat Walker 256 cells intramuscularly allografted in rat assessed as tumor growth inhibition at 0.47 mg/kg, qd administered for 5 days relative to control; type: functional; settings: W256, im, 120 h, route intramuscular, read-out: TGI; outline: as §4
[14] = system: Rattus norvegicus; assay: Toxicity in rat allografted with rat Walker 256 cells intramuscularly assessed as change in body weight at 1.56 mg/kg, qd administered for 5 days; type: organism-based; design: dose 1.56 mg/kg, route intramuscular; settings: in vivo, im, 120 h; outline: as §1
[15] = system: W256; assay: Antitumor activity against rat Walker 256 cells intramuscularly allografted in rat assessed as tumor incidence at 12 mg/kg administered as single dose; type: functional, organism-based; design: dose 12 mg/kg
Outline: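 Walker 256 solid tumour in rats, given one injection at 12.0 mg/kg. Tumours and toxic deaths were recorded at sacrifice.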

[16] = system: W256; assay: Antitumor activity against rat Walker 256 cells intramuscularly allografted in rat assessed as survival rate at 6.25 mg/kg, qd administered for 5 days; type: functional, organism-based; design: dose 6.25 mg/kg; outline: as §2
[17] = system: W256; assay: Antitumor activity against rat Walker 256 cells intramuscularly allografted in rat assessed as tumor growth inhibition at 0.23 mg/kg, qd administered for 5 days relative to control; type: functional; settings: W256, im, 120 h, route intramuscular, read-out: TGI; outline: as §4
[18] = Toxicity in rat allografted with rat Walker 256 cells intramuscularly; type: organism-based
[19] = system: W256; assay: Antitumor activity against rat Walker 256 cells intramuscularly allografted in rat assessed as survival rate at 3.12 mg/kg, qd administered for 5 days; type: functional, organism-based; design: dose 3.12 mg/kg; outline: as §2
[20] = system: W256; assay: Antitumor activity against rat Walker 256 cells intramuscularly allografted in rat assessed as tumor growth inhibition at 6.25 mg/kg, qd administered for 5 days relative to control; type: functional; settings: W256, im, 120 h, route intramuscular, read-out: TGI; outline: as §3
[21] = system: Rattus norvegicus; assay: Toxicity in rat allografted with rat Walker 256 cells intramuscularly assessed as change in body weight at 0.47 mg/kg, qd administered for 5 days; type: organism-based; design: dose 0.47 mg/kg, route intramuscular; settings: in vivo, im, 120 h; outline: as §1
[22] = system: Rattus norvegicus; assay: Toxicity in rat allografted with rat Walker 256 cells intramuscularly assessed as change in body weight at 6.25 mg/kg, qd administered for 5 days; type: organism-based; design: dose 6.25 mg/kg, route intramuscular; settings: in vivo, im, 120 h; outline: as §1
[23] = system: W256; assay: Antitumor activity against rat Walker 256 cells intramuscularly allografted in rat assessed as tumor growth inhibition; type: functional; settings: W256, im; outline: as §4
[24] = system: W256; assay: Antitumor activity against rat Walker 256 cells intramuscularly allografted in rat assessed as survival rate at 0.47 mg/kg, qd administered for 5 days; type: functional, organism-based; design: dose 0.47 mg/kg; outline: as §2
[25] = system: W256; assay: Antitumor activity against rat Walker 256 cells intramuscularly allografted in rat assessed as tumor growth inhibition at 0.78 mg/kg, qd administered for 5 days relative to control; type: functional; settings: W256, im, 120 h, route intramuscular, read-out: TGI; outline: as §4

C=CCN(C1=CCCCC1)P(=O)(N1CC1C)N1CC1C (stereo not given)
Activity [1]: Non-toxic
Activity [2]: 82%

C=CCN(CC=C)P(=O)(N(CC=C)CC=C)N1CC1C (stereo not given)
Activity [3]: -3 g
Activity [4]: Active
inhibition in vivo at 3.12 mg/kg [5]: 1%
Activity [6]: -8 g
Activity [7]: -15 g
Activity [8]: Non-toxic
Activity [9]: Active
inhibition in vivo at 1.56 mg/kg [10]: 2%
selectivity ratio [11]: 125
Activity [12]: Active
inhibition in vivo at 0.47 mg/kg [13]: 2%
Activity [14]: -22 g
Activity [15]: Active
Activity [16]: Active
inhibition in vivo at 0.23 mg/kg [17]: 33%
LD50 [18]: 75 mg/kg
Activity [19]: Active
inhibition in vivo at 6.25 mg/kg [20]: 3%
Activity [21]: -15 g
Activity [22]: -28 g
ED10 [23]: 0.62 mg/kg
Activity [24]: Active
inhibition in vivo at 0.78 mg/kg [25]: 4%
